# Assay results taken from ChEMBL document CHEMBL1269010, “Phenolic bis-styrylbenzenes as β-amyloid binding ligands and free radical scavengers” (J Med Chem, 2010).
# Activity calls are given as the source filed them. The rule behind the calls is not given here.
# Species on record: Mus musculus
# Assay: Binding affinity to beta-amyloid plaque in APP/PS1 transgenic mouse brain assessed as signal-to-noise ratio after 30 mins by DAPI staining
# Format: tissue-based
# Outline: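 Eleven-month-old APP/PS1 mice (Tg2576 × PS1 M146L 6.1) perfusion-fixed with 4% paraformaldehyde; cryosections 10 μm, three per concentration. Stained 30 min with 50 μM compound in 9:1 PBS/EtOH, then washed in 75% EtOH, 95% EtOH and xylene. Imaged through a DAPI filter; S/N taken from five plaque versus five background regions across three plaques per section.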
row,Compound,Ratio
1,Oc1ccc(/C=C/c2ccc(/C=C/c3cccc(O)c3)cc2)cc1,9
2,Oc1ccc(C#Cc2ccc(C#Cc3ccc(O)cc3)cc2)cc1,5.9
3,Oc1ccc(/C=C/c2ccc(/C=C/c3ccccc3)cc2)cc1,8.1
4,Oc1ccc(/C=C/c2ccccc2/C=C/c2ccc(O)cc2)cc1,5.1
5,Oc1ccccc1/C=C/c1ccc(/C=C/c2ccccc2O)cc1,11
6,Oc1ccc(/C=C/c2ccc(/C=C/c3ccc(O)c(O)c3)cc2)cc1,9.1
7,Oc1cc(O)cc(/C=C/c2ccc(/C=C/c3cc(O)cc(O)c3)cc2)c1,9.6
8,Oc1cccc(/C=C/c2ccc(/C=C/c3cccc(O)c3)cc2)c1,9.6
9,Oc1ccc(/C=C/c2cccc(/C=C/c3ccc(O)cc3)c2)cc1,3.1
10,Oc1ccc(/C=C/c2ccc(/C=C/c3cc(O)cc(O)c3)cc2)cc1,3.8
11,Oc1cccc(/C=C/c2ccc(/C=C/c3ccc(O)c(O)c3)cc2)c1,5.6
12,"Oc1ccc(/C=C/c2ccc(O)cc2)cc1 [TRANS-4,4'-DIHYDROXYSTILBENE]",5.2
13,Oc1ccc(/C=C/c2ccc(/C=C/c3ccc(O)cc3)cc2)cc1,14

# Molecular target: Amyloid-beta precursor protein (Homo sapiens) (UniProt P05067)
# Assay: Binding affinity to beta-amyloid plaque in brain of patient with Alzheimer's disease after 30 mins by fluorescence microscopy
# Format: tissue-based
# Outline: (§1)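 Frozen sections (10 μm) of human AD brain and age-matched control brain. Stained 30 min with 50 μM compound in 9:1 PBS/EtOH, washed in 75% EtOH, 95% EtOH and xylene, then fluorescence-imaged through a DAPI filter.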
# Sequence of Amyloid-beta precursor protein (Homo sapiens) (P05067 whole entry): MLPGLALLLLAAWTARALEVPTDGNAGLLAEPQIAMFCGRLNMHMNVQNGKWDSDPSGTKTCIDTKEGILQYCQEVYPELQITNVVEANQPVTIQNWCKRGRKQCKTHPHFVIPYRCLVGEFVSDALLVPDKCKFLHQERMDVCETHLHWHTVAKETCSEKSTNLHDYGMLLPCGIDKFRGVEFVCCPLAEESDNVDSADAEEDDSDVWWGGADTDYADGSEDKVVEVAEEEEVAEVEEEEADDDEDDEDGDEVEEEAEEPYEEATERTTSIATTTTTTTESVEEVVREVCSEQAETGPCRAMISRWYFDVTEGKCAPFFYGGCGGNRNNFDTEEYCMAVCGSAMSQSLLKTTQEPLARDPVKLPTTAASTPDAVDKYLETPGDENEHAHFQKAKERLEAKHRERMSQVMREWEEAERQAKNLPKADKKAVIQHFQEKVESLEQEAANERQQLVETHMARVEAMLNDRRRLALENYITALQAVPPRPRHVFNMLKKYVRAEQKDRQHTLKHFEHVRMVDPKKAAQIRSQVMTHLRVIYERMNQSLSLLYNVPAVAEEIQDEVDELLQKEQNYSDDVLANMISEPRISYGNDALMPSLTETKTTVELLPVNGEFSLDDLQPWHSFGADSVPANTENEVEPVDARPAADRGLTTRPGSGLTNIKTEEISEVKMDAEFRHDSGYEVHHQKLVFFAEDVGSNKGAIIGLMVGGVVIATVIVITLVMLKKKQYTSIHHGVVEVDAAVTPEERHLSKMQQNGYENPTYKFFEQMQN
row,Compound,Activity
1,Oc1cc(O)cc(/C=C/c2ccc(/C=C/c3cc(O)cc(O)c3)cc2)c1,Active
2,Oc1cccc(/C=C/c2ccc(/C=C/c3cccc(O)c3)cc2)c1,Active
3,Oc1ccc(/C=C/c2ccc(/C=C/c3ccc(O)cc3)cc2)cc1,Active

# Molecular target: Amyloid-beta precursor protein (Homo sapiens) (UniProt P05067)
# Assay: Binding affinity to beta-amyloid plaque in normal human brain after 30 mins by fluorescence microscopy
# Format: tissue-based
# Outline: as §1
row,Compound,Activity
1,Oc1cc(O)cc(/C=C/c2ccc(/C=C/c3cc(O)cc(O)c3)cc2)c1,inactive
2,Oc1cccc(/C=C/c2ccc(/C=C/c3cccc(O)c3)cc2)c1,inactive
3,Oc1ccc(/C=C/c2ccc(/C=C/c3ccc(O)cc3)cc2)cc1,inactive

# Test system: Mus musculus
# Assay: In vivo binding affinity to beta-amyloid plaque in PDAPP transgenic mouse hippocampus CA1 region at 50 mg/kg, ip after 48 hrs
# Format: functional, organism-based
# Set-up: dose 50 mg/kg
# Outline: (§2)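 Ten-month-old PDAPP mice given a single 50 mg/kg ip dose, vehicle 10% DMSO/PBS, with vehicle-only animals as control. Perfused with 4% PFA at 48 h; brain sections postfixed in 4% PFA for 5 min and mounted. CA1 and dentate gyrus plaques imaged by fluorescence microscopy at 10× and 40×.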
row,Compound,Activity
1,Oc1cc(O)cc(/C=C/c2ccc(/C=C/c3cc(O)cc(O)c3)cc2)c1,Active
2,Oc1cccc(/C=C/c2ccc(/C=C/c3cccc(O)c3)cc2)c1,Active
3,Oc1ccc(/C=C/c2ccc(/C=C/c3ccc(O)cc3)cc2)cc1,Active

# Test system: Mus musculus
# Assay: In vivo binding affinity to beta-amyloid plaque in PDAPP transgenic mouse hippocampus dentate gyrus region at 50 mg/kg, ip after 48 hrs
# Format: functional, organism-based
# Set-up: dose 50 mg/kg
# Outline: as §2
row,Compound,Activity
1,Oc1cc(O)cc(/C=C/c2ccc(/C=C/c3cc(O)cc(O)c3)cc2)c1,Active
2,Oc1cccc(/C=C/c2ccc(/C=C/c3cccc(O)c3)cc2)c1,Active
3,Oc1ccc(/C=C/c2ccc(/C=C/c3ccc(O)cc3)cc2)cc1,Active

# Test system: Mus musculus
# Assay: In vivo binding affinity to beta-amyloid plaque in mouse hippocampus dentate gyrus region at 50 mg/kg, ip after 48 hrs
# Format: functional, organism-based
# Set-up: dose 50 mg/kg
row,Compound,Activity
1,Oc1cc(O)cc(/C=C/c2ccc(/C=C/c3cc(O)cc(O)c3)cc2)c1,inactive
2,Oc1cccc(/C=C/c2ccc(/C=C/c3cccc(O)c3)cc2)c1,inactive
3,Oc1ccc(/C=C/c2ccc(/C=C/c3ccc(O)cc3)cc2)cc1,inactive

# Test system: Radical scavenging activity
# Assay: Antioxidant activity assessed as DPPH radical scavenging activity by spectrophotometric analysis
# Format: functional
# Outline: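 DPPH (100 μM) in MeOH mixed with test compound from 0 nM to 5 mM; compounds came from ~15 mM DMSO stocks diluted in MeOH. Loss of absorbance at 517 nm read on a plate reader. Each concentration run in triplicate; IC50 taken from a sigmoidal dose-response fit.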
row,Compound,IC50 [µM]
1,Oc1ccc(/C=C/c2ccc(/C=C/c3cccc(O)c3)cc2)cc1,3.5
2,Oc1ccc(C#Cc2ccc(C#Cc3ccc(O)cc3)cc2)cc1,45
3,Oc1ccc(/C=C/c2ccc(/C=C/c3ccccc3)cc2)cc1,5.6
4,Oc1ccc(/C=C/c2ccccc2/C=C/c2ccc(O)cc2)cc1,4
5,Oc1ccccc1/C=C/c1ccc(/C=C/c2ccccc2O)cc1,4
6,Oc1ccc(/C=C/c2ccc(/C=C/c3ccc(O)c(O)c3)cc2)cc1,> 100
7,Oc1cc(O)cc(/C=C/c2ccc(/C=C/c3cc(O)cc(O)c3)cc2)c1,5.1
8,Oc1cccc(/C=C/c2ccc(/C=C/c3cccc(O)c3)cc2)c1,> 100
9,Oc1ccc(/C=C/c2cccc(/C=C/c3ccc(O)cc3)c2)cc1,3.4
10,Oc1ccc(/C=C/c2ccc(/C=C/c3cc(O)cc(O)c3)cc2)cc1,4.5
11,Oc1cccc(/C=C/c2ccc(/C=C/c3ccc(O)c(O)c3)cc2)c1,9.1
12,"Oc1ccc(/C=C/c2ccc(O)cc2)cc1 [TRANS-4,4'-DIHYDROXYSTILBENE]",1.8
13,Oc1ccc(/C=C/c2cc(O)cc(O)c2)cc1 [RESVERATROL],62
14,O=c1c(O)c(-c2ccc(O)c(O)c2)oc2cc(O)cc(O)c12 [QUERCETIN],1.3
15,Oc1ccc(/C=C/c2ccc(/C=C/c3ccc(O)cc3)cc2)cc1,3.1

# Molecular target: not listed separately
# Assay: Binding affinity to aggregated amyloid beta (1 to 40) by fluorescence titration analysis
row,Compound,Kd [µM]
1,Oc1ccc(/C=C/c2ccc(/C=C/c3cccc(O)c3)cc2)cc1,3.5
2,Oc1ccc(C#Cc2ccc(C#Cc3ccc(O)cc3)cc2)cc1,0.054
3,Oc1ccc(/C=C/c2ccc(/C=C/c3ccccc3)cc2)cc1,0.16
4,Oc1ccc(/C=C/c2ccccc2/C=C/c2ccc(O)cc2)cc1,6.3
5,Oc1ccccc1/C=C/c1ccc(/C=C/c2ccccc2O)cc1,0.8
6,Oc1ccc(/C=C/c2ccc(/C=C/c3ccc(O)c(O)c3)cc2)cc1,0.26
7,Oc1cc(O)cc(/C=C/c2ccc(/C=C/c3cc(O)cc(O)c3)cc2)c1,0.16
8,Oc1cccc(/C=C/c2ccc(/C=C/c3cccc(O)c3)cc2)c1,0.0053
9,Oc1ccc(/C=C/c2cccc(/C=C/c3ccc(O)cc3)c2)cc1,2.5
10,Oc1ccc(/C=C/c2ccc(/C=C/c3cc(O)cc(O)c3)cc2)cc1,0.19
11,Oc1cccc(/C=C/c2ccc(/C=C/c3ccc(O)c(O)c3)cc2)c1,0.2
12,"Oc1ccc(/C=C/c2ccc(O)cc2)cc1 [TRANS-4,4'-DIHYDROXYSTILBENE]",9.2
13,Oc1ccc(/C=C/c2ccc(/C=C/c3ccc(O)cc3)cc2)cc1,0.0095
